Screening data (PubChem)
Most compounds without a hit are left out; they make up all but 3.2% or so of the library.
Bim-Mcl-1: inhibitors of Bim peptide binding to Mcl-1, primary screen, biochemical, bead-based flow cytometry, multiplex. Induced myeloid leukemia cell differentiation protein Mcl-1 (Homo sapiens), Q07820. 190,000 compounds, 0.1% hits. inhibition, % at 10 µM. Bim peptide-Mcl-1 binding; in the data active means inhibition above about 40%;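 further: 0% = no compound tracer wells and 100% = peptide blocker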
Target sequence (Q07820 whole entry, looked up): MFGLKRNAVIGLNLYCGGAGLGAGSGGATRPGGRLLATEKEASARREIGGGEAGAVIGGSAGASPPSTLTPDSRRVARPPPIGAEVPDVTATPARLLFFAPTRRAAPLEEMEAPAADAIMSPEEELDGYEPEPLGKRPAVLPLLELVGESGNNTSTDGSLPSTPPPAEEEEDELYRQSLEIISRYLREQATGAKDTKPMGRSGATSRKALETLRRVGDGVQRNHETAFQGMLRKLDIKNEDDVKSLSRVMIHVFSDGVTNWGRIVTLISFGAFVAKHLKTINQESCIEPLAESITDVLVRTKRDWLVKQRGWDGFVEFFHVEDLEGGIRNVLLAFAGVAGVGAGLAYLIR
Hck Nef HTS: inhibitors of Nef-activated human Hck kinase, primary screen, biochemical, Z-Lyte FRET, 384-well, Hck-YEEI; Tyrosine-protein kinase HCK (Homo sapiens), P08631; Recombinant Hck-YEEI plus Nef, Z-Lyte FRET kinase assay; inhibition, % at 20 µM; 220,000 compounds, 0.68% hits;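 active means Hck-Nef kinase inhibition above about 50%, limit read from the data; inactive means inhibition below that limit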;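 further: 0% = DMSO with Hck plus Nef and 100% = Hck alone without Nef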
Mcl1-Noxa inh: Mcl-1/Noxa binding inhibitors, primary screen, biochemical, TR-FRET, 1536-well; Induced myeloid leukemia cell differentiation protein Mcl-1 (Homo sapiens), Q07820; TR-FRET Mcl-1/Noxa peptide binding, 2 h; inhibition, % at 21.7 µM; 220,000 compounds, 1.5% hits; AID 1022, 2008;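 active means compounds that cut the protein-peptide binding signal by more than 50% relative to plate controls in a single-dose test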;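 further: His-tagged Mcl-1 with rhodamine Noxa BH3 peptide and terbium anti-His antibody; 0% = Mcl-1 plus Noxa peptide wells and 100% = peptide-only wells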
Mcl1-Bid inh: Mcl-1/Bid binding inhibitors, primary screen, biochemical, TR-FRET, 1536-well | 220,000 compounds, 0.97% hits | AID 1021, 2008 | TR-FRET Mcl-1/Bid-Dy647 peptide binding | Induced myeloid leukemia cell differentiation protein Mcl-1 (Homo sapiens), Q07820 | inhibition, % at 21.7 µM;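 active means compounds that cut the binding signal by more than half at the single screening dose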;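 further: His-tagged Mcl-1 with europium anti-His antibody binding Bid BH3 peptide; 0% = Mcl-1 plus peptide wells and 100% = peptide-only wells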
14-3-3 Bad inh: inhibitors of 14-3-3 zeta/Bad binding, primary screen, biochemical, TR-FRET, bovine 14-3-3 zeta | 14-3-3 protein zeta/delta (Bos taurus), P63103 | TR-FRET 14-3-3zeta/Dy647-pBad peptide displacement, 1 h | inhibition, % at 21.7 µM | 220,000 compounds, 0.71% hits | AID 781, 2007;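 active means inhibition above about 70%, limit read from the data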;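 further: 0% = full 14-3-3 plus peptide FRET controls and 100% = background without 14-3-3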
Target sequence (P63103 whole entry, looked up): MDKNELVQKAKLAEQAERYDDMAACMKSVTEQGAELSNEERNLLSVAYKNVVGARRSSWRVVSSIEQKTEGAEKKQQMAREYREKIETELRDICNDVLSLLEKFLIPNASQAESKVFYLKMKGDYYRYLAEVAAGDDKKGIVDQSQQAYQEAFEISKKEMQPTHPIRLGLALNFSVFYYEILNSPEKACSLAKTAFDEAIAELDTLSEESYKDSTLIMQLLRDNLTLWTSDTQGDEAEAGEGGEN
Calb biofilm kill: clotrimazole potentiators killing C. albicans biofilm, primary screen, 4-compound mixtures. C. albicans biofilm persisters + clotrimazole, fluorescence viability; primary screen in compound mixtures of four per well. AID 1242, 2008. inhibition, % at 7.6 µM. 120,000 compounds, 0.02% hits;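 active means inhibition above 30.3% in the primary screen of four-compound pools, then above 30% when the compound was retested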;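 further: compounds exposed to preformed 24 h biofilms for 48 h; 0% = untreated biofilm control and 100% = clotrimazole plus chlorhexidine kill blank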
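Assay system: C. albicans biofilms / Medium: RPMI/MOPS medium, pH 7.0 / Schedule: biofilm formation 24 h, compound exposure 48 h, 37 °C / Measured by: Alamar Blue fluorescence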
* marks the source's active call; other numbers are inactive results; nt = no result given; ! = not active in a repeat; [ ] = remark or other dose.

SMILES	Bim-Mcl-1	Hck Nef HTS	Mcl1-Noxa inh	Mcl1-Bid inh	14-3-3 Bad inh	Calb biofilm kill
O=C(Nc1ccc(F)c(Cl)c1)c1ccc2c(=O)n3c(nc2c1)CCCCC3	61*	0	4	-12	15	nt
Cc1ccc(-c2nc(C(=O)NC3CCCCCC3)no2)cc1	nt	0	nt	nt	nt	nt
CN(C)CCCNC(=S)NCCNc1nc2cc3c(cc2cc1C#N)OCO3	-29	51*	16	-20	-7	6
O=C(CSc1nc(-c2ccccc2)nc2c1Cc1ccccc1O2)Nc1ccc(C(=O)O)cc1	-1	24	27	88*	94*	-66
CCOC(=O)c1c(NC(=O)CSc2nnc(C)s2)sc2c1CCN(C)C2	0	6	68*	18	39	nt
COc1ccc(OC)c(CNc2ccc(F)c(Cl)c2)c1	-1	0	26	-9	79*	nt
Cc1cccc(N2CCN(Cc3ccoc3)CC2)c1C	0	0	36	22	74*	nt
CCCCCc1ccc(OCCOCCn2c[n+](C)c3ccccc32)c(CCCCC)c1	-4	40	21	11	91*	-9
Cc1nc(NCc2ccc3c(c2)OCO3)c2oc3ccccc3c2n1	4	14	23	8	68	nt
CCC1(C)N=c2c(c(=O)n(C)c(=O)n2C)=NO1 (stereo not drawn)	-4	3	-10	-33	4	nt
COc1ccc(-c2nnc(Nc3nc4c(OC)cccc4s3)o2)c(OC)c1	-1	1	-6	-74	nt	nt
Cc1cccc(-c2nc(C#N)c(NCc3ccco3)o2)c1	nt	13	0	-11	4	15
Nc1ncnc(Nc2ccc(S(N)(=O)=O)cc2)n1	nt	39	9	-14	-2	13
COc1ccc(C(=O)Oc2ccc(/C=N/NC(=O)c3ccccc3OC)cc2[N+](=O)[O-])cc1	-2	1	37	31	0	7
Cc1cc(=O)n2[nH]c(-c3ccc(F)cc3)cc2n1	-4	0	6	-19	4	nt
COc1cc([N+](=O)[O-])ccc1NC(=S)NC(=O)CC(C)(C)C	0	-12	16	-8	-6	-11
O=C(Nc1cccc(-c2csc(-c3ccccc3)n2)c1)c1cccs1	1	-1	-8	96*	-2	nt
Cc1cc(C)c2c(c1)[C@@H]1C=CC[C@@H]1[C@H](c1ccc(S(=O)(=O)N3CCOCC3)cc1)N2	6	15	67*	17	-4	26
Cc1ccc(C2=NN(CC(=O)NCc3ccccn3)C(=O)CC2)cc1	0	2	7	-8	0	14
COc1cc(/C=C(\C#N)c2ccccn2)ccc1OCc1ccc(Cl)cc1	0	1	6	21	4	14
O=C(O)c1ccc(/C=N/N2CCN(Cc3cccc4ccccc34)CC2)cc1	1	7	4	-26	94*	5
CC1=CC(=O)C=C(C)C1=NOc1ccc([N+](=O)[O-])cc1	-2	18	22	35	74*	12
O=C(Nc1nc2ccc(Oc3ccccc3)cc2s1)c1cc([N+](=O)[O-])ccc1N1CCOCC1	-5	-1	22	-27	-10	-2
Cc1nn(Cc2ccccc2)c(Cl)c1C(=O)NCc1ccco1	-2	1	17	-38	-4	-3
C=CCNC1=C(Cl)C(=O)N(c2ccccc2Cl)C1=O	2	-1	1	-21	-7	nt
SMILES	Bim-Mcl-1	Hck Nef HTS	Mcl1-Noxa inh	Mcl1-Bid inh	14-3-3 Bad inh	Calb biofilm kill
N=c1c[n+](N2CCOCC2)[n-]o1	0	-2	7	56*	6	20
CCCCCCCCCCCCCCCC[n+]1ccc(/C=N/O)cc1	-1	112*	19	34	99*[fluorescence artefact?]	16
COc1ccccc1N1CCN(CC(O)COc2c(OC)cccc2OC)CC1 (stereo not drawn)	-3	-2	10	18	28	nt
Oc1nc(Nc2cccc(Cl)c2)sc1/C=C1\C=Nc2ccccc21	-2	4	36	-20	-4	24
CC(=O)Nc1ccc(C(=O)Nc2nc(-c3cccnc3)cs2)cc1	0	10	35	-40	28	1
Cc1ccc(CSCCNC(=O)CN(c2ccccc2)S(C)(=O)=O)cc1	-2	-6	7	-21	-13	7
Nc1[nH][nH]c(=O)c1N=Nc1cccc(Cl)c1	1	40	7	-61	-7	27
COc1ccccc1CN(Cc1nc2ccccc2c(=O)[nH]1)C(=O)Nc1cccc(C)c1	-2	0	2	-25	6	nt
Cc1[nH]c2ccccc2c1/C=N\NC(=O)CNc1ccc2c(c1)OCO2	1	24	56*	-16	-16	9
COc1ccc(C(O)c2nccc3cc(OC)c(OC)cc23)cc1OC (stereo not drawn)	0	5	2	-29	92*	10
CCc1ccc(CN2CCN(S(=O)(=O)Cc3ccccc3)CC2)cc1	0	1	9	34	79*	nt
CN1C[C@@H]2C(c3ccc(C(F)(F)F)cc3)C3(c4ccc(C#N)cc4)CC2(C3)[C@H]1c1ccccc1 (stereo partly drawn)	nt	25	-15	-109	-1	17
O=C(CCc1nc2ccccc2[nH]c1=O)OCC(=O)c1cccc2ccccc12	-3	0	8	0	-2	nt
Cc1cc(C)c2c(NC(=S)NC(=O)c3ccccc3)n[nH]c2n1	-1	21	11	-20	-8	-6
Oc1nc(Nc2ccc(F)cc2)sc1/C=C1\C=Nc2ccccc21	nt	25	102*	32	7	12
O=C(Nc1ccc2[nH]c(=S)sc2c1)Nc1ccccc1F	nt	5	55*	-147	3	12
N#Cc1ccc(S(=O)(=O)N2CCc3[nH]c4ccc(F)cc4c3C2)cc1	nt	18	7	-28	-11	24
Oc1ccc(C=NCC2COc3ccccc3O2)cc1 (stereo not drawn)	80*	-20	14	-9	-9	nt
O=S(=O)(c1ccc(Br)s1)N1CCN(c2ncccn2)CC1	0	0	-30	-24	-8	nt
CCOC(=O)c1sc(NC(=O)CSc2nc(C)cc(C)c2C#N)c(C#N)c1C	0	11	-60	66*	27	nt
